The record followed here is ChEMBL document CHEMBL1909522, “Inhibitory effect on NO production of phenolic compounds from Myristica fragrans” (Bioorg Med Chem Lett, 2011).

Each structure is given as a SMILES string. Activity calls are given as the source filed them. The rule behind the calls is not given here.

By IC50 is commonly meant the concentration that gives 50% inhibition.

Series [1] has as its system RAW264.7. The series is described as follows: Antiinflammatory activity in mouse RAW264.7 cells assessed as inhibition of LPS-induced NO production after 24 hrs by Griess reagent method. It counts as functional, cell-based. Conditions: RAW264.7, 24 h. The essentials: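 RAW264.7 cells (1 × 10^5 per well) stimulated with 1 µg/mL LPS for 24 h with or without test compounds (0.5–25 µM). Nitrite in culture supernatant measured by Griess reaction as NO marker. IC50 relative to vehicle control; average of three repeated experiments.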

Series [2] deals with RAW264.7. The series is described as follows: Cytotoxicity against mouse RAW264.7 cells assessed as cell viability at 50 uM after 24 hrs by MTT assay. In kind it is cell-based. Conditions: raw264.7, 24 h. The essentials:
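Cells remaining after the Griess step, with or without LPS (1 µg/mL) and compound at 50 µM for 24 h, assessed by MTT colorimetric assay for viability.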
In general terms: Tetrazolium assays rely on reduction of a dye to a coloured formazan, in cell work by metabolically active cells.

For series [3], the system named is RAW264.7. The series is described as follows: Antiinflammatory activity in mouse RAW264.7 cells assessed as inhibition of LPS-stimulated COX2 expression after 18 hrs by immunoblot analysis. In kind it is functional, cell-based. The essentials:
(§1)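 RAW264.7 cells pretreated 30 min with compound (0, 1, 3, 10 µM), then stimulated with LPS 1 µg/mL for 18 h. Lysates in Tris-HCl pH 7.5/NP-40 buffer with protease/phosphatase inhibitors; 50 µg protein per lane on SDS-PAGE, PVDF transfer, antibody probing, ECL detection. Densitometry normalized to α-tubulin; mean ± S.D.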
(In general: In western blotting, separated proteins are transferred to a membrane and probed.)

Series [4] deals with RAW264.7. Description: Antiinflammatory activity in mouse RAW264.7 cells assessed as inhibition of LPS-stimulated iNOS expression after 18 hrs by immunoblot analysis. It counts as functional, cell-based. An outline of the steps: as §1
Series [5] concerns RAW264.7. The series is described as follows: Antiinflammatory activity in mouse RAW264.7 cells assessed as inhibition of LPS-stimulated alpha-tubulin expression at 0.1 to 10 uM after 18 hrs by immunoblot analysis. In kind it is functional, cell-based.

With `O=C(CCCCCCCCc1ccc(O)c(O)c1)c1c(O)cccc1O` [MALABARICONE C], in the series with RAW264.7 [1], the IC50 worked out at 2.3 µM. Further, in the series with RAW264.7 [2], the Activity result is “Non-toxic”. For the same compound, the inhibition entry with RAW264.7 [3] and in the series with RAW264.7 [4] was “Dose-dependent effect” throughout. Also, in the series with RAW264.7 [5], the inhibition entry was “inactive”.
With `COc1cc(C[C@@H](C)[C@H](C)c2cc(O)c(O)c(OC)c2)ccc1O`, the IC50 in the series with RAW264.7 [1] was 32.5 µM. Also, the Activity result in the series with RAW264.7 [2] is “Non-toxic”.
For `Oc1ccc([C@@H](O)CCc2ccc3c(c2)OCO3)c(O)c1` the same measures were more than 50 µM and “Non-toxic”.
`C/C=C/c1ccc(O[C@H](C)[C@@H](O)c2ccc(O)c(OC)c2)c(OC)c1`: the IC50 with RAW264.7 [1] came out at 25 µM. Further, the Activity result with RAW264.7 [2] is recorded as “Non-toxic”.
As for `C=CCc1cc(OC)c(O[C@H](C)[C@@H](OC(C)=O)c2ccc(OC)c(OC)c2)c(OC)c1`, the half-inhibitory concentration (IC50) with RAW264.7 [1] turned out to be 24.5 µM.
As for `COc1cc(CC[C@H](O)c2ccc(O)cc2O)ccc1O`, the IC50 with RAW264.7 [1] is more than 50 µM. For the same compound, the Activity result in the series on RAW264.7 [2] is “Non-toxic”.
For the compound `CC1=C(O)C(=O)C=C2C1=CC=C1[C@@]2(C)CC[C@@]2(C)[C@@H]3C[C@](C)(C(=O)O)CC[C@]3(C)CC[C@]12C` [CELASTROL], in the series with RAW264.7 [1], the half-maximal inhibitory concentration (IC50) was 1 µM.
In the case of `C=CCc1cc(OC)c(O[C@H](C)[C@@H](O)c2ccc(OC)c(OC)c2)c(OC)c1`, the 50% inhibitory concentration (IC50) with RAW264.7 [1] is more than 50 µM. Moreover, in the series with RAW264.7 [2], the Activity entry is “Non-toxic”.
